Activity calls are given as the source filed them. No cut-off for these calls is given here.

Broadly, the ED50 is the midpoint of the dose-response relation.

The species named for one test is Rattus norvegicus. Kind of test: Antiandrogenic activity as the dose required to inhibit testosterone propionate-induced rat ventral prostate weight gain in castrated immature rat by 50%. Format: functional, Prostate gland. A digest of the protocol: (§1)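 Weanling male Sprague-Dawley rats castrated; dosing began 1 week later, grouped by body weight. […] Rats weighed and killed the next day; ventral prostate removed, blotted, weighed. ED50 read graphically as dose halving TP-stimulated prostate weight gain.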

Test [1] addresses T1, Androgen receptor (Rattus norvegicus) (UniProt P15207).
T1 sequence (whole entry): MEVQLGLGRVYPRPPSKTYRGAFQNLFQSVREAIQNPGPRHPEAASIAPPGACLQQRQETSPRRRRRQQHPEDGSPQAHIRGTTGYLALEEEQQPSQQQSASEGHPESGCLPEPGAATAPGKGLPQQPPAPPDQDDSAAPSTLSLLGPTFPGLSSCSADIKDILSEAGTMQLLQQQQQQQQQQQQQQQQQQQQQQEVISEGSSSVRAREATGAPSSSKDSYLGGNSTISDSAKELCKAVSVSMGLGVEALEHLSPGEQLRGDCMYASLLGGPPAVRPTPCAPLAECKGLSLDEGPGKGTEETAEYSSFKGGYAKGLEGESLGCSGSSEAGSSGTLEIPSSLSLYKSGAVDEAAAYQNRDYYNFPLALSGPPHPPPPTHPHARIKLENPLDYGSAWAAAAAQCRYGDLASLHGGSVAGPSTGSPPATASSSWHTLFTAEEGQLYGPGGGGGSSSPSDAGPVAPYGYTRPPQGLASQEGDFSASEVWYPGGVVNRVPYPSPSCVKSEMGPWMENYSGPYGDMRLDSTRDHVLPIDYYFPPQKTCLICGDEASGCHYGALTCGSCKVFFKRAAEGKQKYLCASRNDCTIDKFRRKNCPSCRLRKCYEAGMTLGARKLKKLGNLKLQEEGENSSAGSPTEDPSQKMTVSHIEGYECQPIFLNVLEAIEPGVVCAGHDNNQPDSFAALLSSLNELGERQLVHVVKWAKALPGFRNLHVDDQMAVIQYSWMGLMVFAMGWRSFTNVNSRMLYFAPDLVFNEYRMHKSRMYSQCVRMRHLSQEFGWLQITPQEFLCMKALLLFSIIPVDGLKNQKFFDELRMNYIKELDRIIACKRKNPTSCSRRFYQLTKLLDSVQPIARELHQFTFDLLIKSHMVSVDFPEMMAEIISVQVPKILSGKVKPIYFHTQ
The conditions noted are these: Prostate gland.

The target of test [2] is T1, Androgen receptor (Rattus norvegicus). Kind of test: Anti-androgenic activity, inhibition of testosterone propionate induced rat ventral prostate (castrated immature rat) weight gain. Conditions: Prostate gland. Format: functional. The method in brief:
as §1

Where [3] appears, read: Rattus norvegicus, Prostate gland, read-out: ED50.

Compound `C#C[C@]1(O)CC[C@H]2[C@@H]3CC[C@H]4Cc5nn(S(C)(=O)=O)cc5C[C@]4(C)[C@H]3CC[C@@]21C` (stereo in doubt; 1) [ZANOTERONE] came in with an ED50 in the test listed under Rattus norvegicus of 15 mg/kg.

Regarding `CC(=O)O[C@]1(C(C)=O)CC[C@H]2[C@@H]3C=C(Cl)C4=CC(=O)[C@@H]5C[C@@H]5[C@]4(C)[C@H]3CC[C@@]21C` [CYPROTERONE ACETATE], the ED50 in the test filed under Rattus norvegicus (setting [3]) is 18 mg/kg. As for `C[C@]12CCC3C(CC[C@H]4Cc5nn(S(C)(=O)=O)cc5C[C@]34C)C1CC[C@@H]2O` (stereo partly specified), in the test listed under Rattus norvegicus (setting [3]), the 50% effective dose (ED50) is above 100 mg/kg. Consider `C[C@]12Cc3cn(S(C)(=O)=O)nc3C=C1CCC1C2CC[C@@]2(C)C1CC[C@]2(C)O` (stereo partly specified), for which, in test [1], the Increase result was “inactive”. Further, in the test listed under Rattus norvegicus (setting [3]), the ED50 amounted to 16 mg/kg.

Take `C#C[C@]1(O)CCC2C3CC[C@H]4Cc5nn(S(=O)(=O)C(C)C)cc5C[C@]4(C)C3CC[C@@]21C` (stereo partly specified): in the test filed under Rattus norvegicus (setting [3]), the ED50 is above 100 mg/kg. As for `C[C@]1(O)CCC2C3CC[C@H]4Cc5nn(S(C)(=O)=O)cc5C[C@]4(C)C3CC[C@@]21C` (stereo partly specified), the Increase entry in test [1] is “inactive”. Also, the ED50 in the test listed under Rattus norvegicus (setting [3]) amounted to 10 mg/kg. The corresponding values for `C#C[C@]1(O)CCC2C3CCC4=Cc5nn(S(C)(=O)=O)cc5C[C@]4(C)C3CC[C@@]21C` (stereo partly specified) are “inactive” and below 100 mg/kg. Consider `C#C[C@]1(O)CC[C@H]2[C@@H]3CC[C@H]4Cc5nn(S(C)(=O)=O)cc5C[C@]4(C)[C@H]3CC[C@@]21C` (stereo in doubt; 1), for which, in test [1], the Increase entry is “inactive”. Regarding `C#C[C@]1(O)CCC2C3CCC4=C(C)c5nn(S(C)(=O)=O)cc5C[C@]4(C)C3CC[C@@]21C` (stereo partly specified), the Increase result in test [1] was “inactive”. In addition, the 50% effective dose (ED50) in the test filed under Rattus norvegicus (setting [3]) turned out to be 14 mg/kg.

As for `C[C@]12Cc3cn(S(C)(=O)=O)nc3C=C1CCC1C2CC[C@@]2(C)C1CC[C@@H]2O` (stereo partly specified), the median effective dose (ED50) in the test listed under Rattus norvegicus (setting [3]) was above 100 mg/kg.

With `C#C[C@]1(O)CC[C@H]2[C@@H]3CC[C@H]4Cc5nn(S(C)(=O)=O)cc5C[C@]4(C)[C@H]3CC[C@@]21C` (stereo in doubt; 28) [ZANOTERONE], the ED50 in the test listed under Rattus norvegicus came out at 40 mg/kg. In the case of `C#C[C@]1(O)CCC2C3CC[C@H]4Cc5nn(S(=O)(=O)CC)cc5C[C@]4(C)C3CC[C@@]21C` (stereo partly specified), in the test filed under Rattus norvegicus (setting [3]), the 50% effective dose (ED50) worked out at 100 mg/kg. On to `CC[C@]1(O)CCC2C3CC[C@H]4Cc5nn(S(C)(=O)=O)cc5C[C@]4(C)C3CC[C@@]21C` (stereo partly specified), for which the Increase result in test [1] is “inactive”. Moreover, the ED50 in the test listed under Rattus norvegicus (setting [3]) is 41 mg/kg. Take `C#C[C@]1(O)CCC2C3CC[C@H]4Cc5nn(S(=O)(=O)CCC)cc5C[C@]4(C)C3CC[C@@]21C` (stereo partly specified): the ED50 in the test filed under Rattus norvegicus (setting [3]) is below 100 mg/kg. `C[C@]12CCC3C(CC[C@H]4Cc5nn(S(C)(=O)=O)cc5C[C@]34C)C1CCC2=O` (stereo partly specified): in test [1], the Increase entry was “inactive”. The ED50 in the test listed under Rattus norvegicus (setting [3]) amounted to 100 mg/kg. For `CC1=C2CCC3C(CC[C@@]4(C)C3CC[C@]4(C)O)[C@@]2(C)Cc2cn(S(C)(=O)=O)nc21` (stereo partly specified), in that order: “inactive” and 3 mg/kg. As for `CC(=O)[C@@]1(O)CC[C@H]2[C@@H]3C=C(Cl)C4=CC(=O)[C@@H]5C[C@@H]5[C@]4(C)[C@H]3CC[C@@]21C` [CYPROTERONE], in the test filed under Rattus norvegicus (setting [3]), the ED50 amounted to 87 mg/kg. For `CC(O)(CS(=O)(=O)c1ccc(F)cc1)C(=O)Nc1ccc(C#N)c(C(F)(F)F)c1` (stereo unspecified) [BICALUTAMIDE], the ED50 in the test filed under Rattus norvegicus (setting [3]) was 4 mg/kg. Regarding `C#C[C@]1(O)CCC2C3CC[C@H]4Cc5c(c[nH][n+]5S(C)(=O)=O)C[C@]4(C)C3CC[C@@]21C` (stereo partly specified), the Increase result in test [1] is “inactive”. Moreover, the ED50 in the test listed under Rattus norvegicus (setting [3]) is above 100 mg/kg. In the case of `C#C[C@]1(O)CCC2C3CC[C@H]4Cc5n[nH]cc5C[C@]4(C)C3CC[C@@]21C` (stereo partly specified), the ED50 in the test listed under Rattus norvegicus (setting [3]) is 50 mg/kg. As to `C#C[C@]1(O)CC[C@H]2[C@@H]3CC[C@H]4Cc5nn(S(C)(=O)=O)cc5C[C@]4(C)[C@H]3CC[C@@]21C` (stereo in doubt; 28), the Increase result in test [1] is “inactive”.

`C#C[C@]1(O)CCC2C3CCC4=C(Cl)c5nn(S(C)(=O)=O)cc5C[C@]4(C)C3CC[C@@]21C` (stereo partly specified): the 50% effective dose (ED50) in the test listed under Rattus norvegicus (setting [3]) is above 100 mg/kg. Consider `C=C[C@]1(O)CCC2C3CC[C@H]4Cc5nn(S(C)(=O)=O)cc5C[C@]4(C)C3CC[C@@]21C` (stereo partly specified), for which, in test [2], the 50% effective dose (ED50) is 33 mg/kg. Further, the Increase result in test [1] was “inactive”. Turning to `CC(C)C(=O)Nc1ccc([N+](=O)[O-])c(C(F)(F)F)c1` [FLUTAMIDE], the 50% effective dose (ED50) in the test filed under Rattus norvegicus (setting [3]) is 5 mg/kg. Take `CC(C)(O)C(=O)Nc1ccc([N+](=O)[O-])c(C(F)(F)F)c1` [HYDROXYFLUTAMIDE]: the Increase entry in test [1] was “inactive”. In addition, the 50% effective dose (ED50) in the test listed under Rattus norvegicus (setting [3]) stood at 4 mg/kg.

`C#C[C@]1(O)CCC2C3CC[C@H]4Cc5nn(S(=O)(=O)CCCC)cc5C[C@]4(C)C3CC[C@@]21C` (stereo partly specified): the ED50 in the test listed under Rattus norvegicus (setting [3]) was above 100 mg/kg.

Values taken from ChEMBL document CHEMBL1124863, “Antiandrogenic steroidal sulfonylpyrazoles” (1990).
